One assay deals with HOP-62. The assay can be described thus: Growth inhibition of human HOP62 cells by SRB assay. The class given is functional.
Assay [1] deals with A549. The assay can be described thus: Growth inhibition of human A549 cells by SRB assay. Format: functional.
The test system of a further assay is ZR-75-1. Briefly: Growth inhibition of human ZR-75-1 cells by SRB assay. Format: functional.
For the next assay, the system named is KB. Briefly: Growth inhibition of human KB cells by SRB assay. Format: functional.
Assay [2] can be described thus: Growth inhibition of human Gurav cells by SRB assay. Format: functional.
For another assay, the species on record is Bos taurus. Briefly: Inhibition of bovine tubulin polymerization after 1 hr at 1 min interval by fluorescence assay. The essentials:
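Bovine brain tubulin, 2 mg/mL, in PEM buffer (80 mM PIPES, 0.5 mM EGTA, 2 mM MgCl2, pH 6.9) with fluorescent reporter, compounds at 3 μM, 37 °C. Reaction started by adding 1 mM GTP. Polymerization followed as fluorescence gain (ex 360/em 420 nm), read every 1 min for 1 h. Nocodazole as positive control.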

The test system of assay [3] is A549. The assay can be described thus: Inhibition of alpha-tubulin in human A549 cells assessed as ratio of free to polymerized tubulin at 5 uM after 24 hrs by densitometric analysis relative to control. Format: cell-based. The essentials: (§1)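 A549 cells exposed 24 h (5 μM test agents; 1 μM nocodazole or taxol). Spun 15000g, 30 min, 22 °C to give soluble and polymerized fractions. α-Tubulin Western blot; band densitometry as soluble/polymerized ratio.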

A further assay concerns COLO 205. Briefly: Growth inhibition of human COLO205 cells by SRB assay. The class given is functional.
Another assay concerns SiHa. The assay can be described thus: Growth inhibition of human SiHa cells by SRB assay. Format: functional.
A further assay deals with A2780. The assay can be described thus: Growth inhibition of human A2780 cells by SRB assay. Format: functional.
The subject of assay [4] is A549. The assay can be described thus: Cell cycle arrest in human A549 cells assessed as accumulation at G2/M phase at 5 uM after 48 hrs by propidium iodide staining-based flow cytometric analysis. The class given is functional. A digest of the protocol: (§2)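 A549 cells treated 48 h (5 μM test agents; 1 μM standard), trypsin-EDTA harvest, PBS wash, fixed in ice-cold 70% ethanol at 4 °C for 30 min, then stained 30 min at room temperature in the dark with propidium iodide/trisodium citrate/Triton X-100 solution. DNA content by flow cytometry; G2/M fraction compared with untreated control.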

Assay [5] is described as follows: Growth inhibition of human DWD cells by SRB assay. The class given is functional.
The test system of the next assay is MCF7. Briefly: Growth inhibition of human MCF7 cells by SRB assay. Format: functional.
The next assay deals with PC-3. Briefly: Growth inhibition of human PC3 cells by SRB assay. Format: functional.
Assay [6] concerns A549. The assay can be described thus: Inhibition of alpha-tubulin in human A549 cells assessed as ratio of free to polymerized tubulin at 1 uM after 24 hrs by densitometric analysis relative to control. The class given is cell-based. A digest of the protocol:
as §1

Assay [7] has as its system A549. Briefly: Cell cycle arrest in human A549 cells assessed as accumulation at G2/M phase at 1 uM after 48 hrs by propidium iodide staining-based flow cytometric analysis relative to control. The class given is functional. A digest of the protocol: as §2

Structures are written as SMILES. Calls of active or inactive are those of the source. The calls are words filed in the database; no cut-off is given here.

Turning to `Oc1ccc(-c2ccc(-c3ccc(-c4nc5c(O)cccc5[nH]4)cc3)cc2)cc1`, the GI50 is 2.41 µM with HOP-62; 0.17 µM with A549 [1]; 2.65 µM in the assay with ZR-75-1; 3.19 µM in the assay on KB; 0.19 µM in [2]; 2.6 µM with COLO 205. For the same molecule, the GI50 amounted to 2.41 µM with SiHa; 2.92 µM in the assay on A2780; 2.7 µM in assay [5]; 0.19 µM in the assay with MCF7; 0.19 µM in the assay on PC-3. In the assay filed under Bos taurus, the inhibition was 36.3%. Also, the fold change (FC) in the assay with A549 [3] worked out at 1.1. Further, in the assay with A549 [4], the result was Active.

With `COc1cc(-c2ccc(-c3ccc(-c4nc5cc(C)ccc5[nH]4)cc3)cc2)cc(OC)c1OC`, the GI50 in the assay on HOP-62 is 2.37 µM; with A549 [1], under 0.1 µM; in the assay with ZR-75-1, 0.19 µM; in the assay on KB it was 2.11 µM; in assay [2] it was 0.17 µM; in the assay on COLO 205 it was 0.19 µM. The GI50 came to 0.17 µM with SiHa; 0.19 µM in the assay on A2780; 0.17 µM in assay [5]; 0.17 µM in the assay on MCF7; 0.18 µM in the assay on PC-3. In the assay filed under Bos taurus, the inhibition is 48.8%. The fold change (FC) in the assay with A549 [3] worked out at 1.3. Further, the result in the assay on A549 [4] was Active.

`COc1cc(-c2ccc(-c3ccc(-c4nc5c(O)cccc5[nH]4)cc3)cc2)cc(OC)c1OC`: the GI50 with HOP-62 was 0.19 µM; in the assay with A549 [1] it was under 0.1 µM; in the assay with ZR-75-1, 0.19 µM; in the assay on KB, 2.11 µM; in [2] it was 0.17 µM; with COLO 205, 0.19 µM. For the same molecule, the GI50 with SiHa is 0.17 µM; in the assay on A2780, 0.17 µM; in assay [5] it was 0.19 µM; in the assay with MCF7 it was under 0.1 µM; in the assay with PC-3, 0.17 µM. Moreover, in the assay listed under Bos taurus, the inhibition came out at 98.3%. In addition, in the assay with A549 [3], the fold change (FC) amounted to 1.4. Besides, the result with A549 [4] was Active.

Consider `COC(=O)Nc1nc2cc(C(=O)c3cccs3)ccc2[nH]1`, for which the fold change (FC) with A549 [6] was determined as 1.5. The molecule further showed an inhibition in the assay filed under Bos taurus of 58.9%. The outcome in the assay with A549 [7] was Active.

On to `Cc1ccc2[nH]c(-c3ccc(-c4ccc(-c5ccc(F)cc5)cc4)cc3)nc2c1`, for which the GI50 in the assay on HOP-62 worked out at 33.5 µM; in the assay on A549 [1], 6.03 µM; with ZR-75-1, 35 µM; in the assay on KB, 24.9 µM; in [2], 16.5 µM; with COLO 205, 100 µM. Further, the GI50 was determined as 41 µM in the assay with SiHa; 24.6 µM with A2780; 33.1 µM in assay [5]; 30.2 µM in the assay with MCF7; 100 µM in the assay with PC-3.

In the case of `COc1ccc(-c2ccc(-c3ccc(-c4nc5cc(C)ccc5[nH]4)cc3)cc2)cc1OC`, the 50% growth inhibitory concentration (GI50) was 2.12 µM in the assay with HOP-62; 2.1 µM in the assay with A549 [1]; 3.1 µM in the assay on ZR-75-1; 2.19 µM in the assay with KB; 1.31 µM in [2]; 2.32 µM with COLO 205. The GI50 amounted to 3.51 µM with SiHa; 2.13 µM in the assay on A2780; 1.72 µM in assay [5]; 0.19 µM in the assay with MCF7; 2.56 µM in the assay on PC-3.

On to `Cc1ccc2[nH]c(-c3ccc(-c4ccc(-c5ccc(C(F)(F)F)cc5)cc4)cc3)nc2c1`, for which the GI50 in the assay on HOP-62 was found to be 24.2 µM; in the assay on A549 [1], 3.52 µM; in the assay on ZR-75-1 it was 2.41 µM; in the assay on KB it was 41.2 µM; in assay [2], 12 µM; in the assay on COLO 205, 30.6 µM. Also, the GI50 in the assay on SiHa was 33.2 µM; in the assay with A2780, 12.3 µM; in [5] it was 38.2 µM; in the assay on MCF7, 31 µM; in the assay on PC-3 it was 2.01 µM.

Turning to `Oc1cccc2[nH]c(-c3ccc(-c4ccc(-c5ccc(F)cc5)cc4)cc3)nc12`, the GI50 in the assay with HOP-62 is 8.31 µM; in the assay on A549 [1], 0.17 µM; in the assay on ZR-75-1 it was 6.32 µM; with KB it was 6.92 µM; in assay [2], 2.86 µM; in the assay with COLO 205, 1.22 µM. The GI50 in the assay on SiHa came to 9.1 µM; in the assay with A2780, 41.2 µM; in assay [5] it was 22.2 µM; in the assay with MCF7, 3.01 µM; with PC-3, 15.3 µM.

As for `CC(=O)O[C@H]1C(=O)[C@@]2(C)[C@H]([C@H](OC(=O)c3ccccc3)[C@]3(O)C[C@H](OC(=O)[C@H](O)[C@@H](NC(=O)c4ccccc4)c4ccccc4)C(C)=C1C3(C)C)[C@]1(OC(C)=O)CO[C@@H]1C[C@@H]2O`, the fold change (FC) with A549 [6] stood at 0.5.

With `COc1ccc(-c2ccc(-c3ccc(-c4nc5c(O)cccc5[nH]4)cc3)cc2)cc1`, the GI50 was 3.21 µM with HOP-62; 7.69 µM in the assay on A549 [1]; 8.2 µM with ZR-75-1; 4.9 µM in the assay on KB; 6.63 µM in assay [2]; 1.63 µM in the assay on COLO 205. In addition, the GI50 in the assay with SiHa amounted to 4.8 µM; with A2780 it was 8.64 µM; in assay [5] it was 6.4 µM; in the assay with MCF7 it was 3.11 µM; in the assay with PC-3, 6.61 µM.

For `COc1ccc(-c2ccc(-c3ccc(-c4nc5ccccc5[nH]4)cc3)cc2)cc1OC`, the GI50 worked out at 4.2 µM with HOP-62; 7.6 µM in the assay with A549 [1]; 39.7 µM with ZR-75-1; 9.25 µM in the assay on KB; 9.23 µM in assay [2]; 41.2 µM in the assay on COLO 205. The 50% growth inhibitory concentration (GI50) with SiHa stood at 6.2 µM; in the assay with A2780, 21.6 µM; in assay [5], 42.1 µM; in the assay on MCF7, 7.6 µM; in the assay with PC-3, 47.1 µM.

As to `Oc1cccc2[nH]c(-c3ccc(-c4ccc(-c5ccccc5)cc4)cc3)nc12`, the GI50 with HOP-62 was 9.04 µM; in the assay with A549 [1], 8.32 µM; with ZR-75-1, 35.6 µM; with KB, 4.01 µM; in assay [2], 1.11 µM; in the assay with COLO 205, 1.21 µM. The 50% growth inhibitory concentration (GI50) with SiHa came to 9.71 µM; in the assay with A2780, 41 µM; in assay [5] it was 9.68 µM; in the assay on MCF7, 2.2 µM; with PC-3 it was 1.24 µM.

For the molecule `CN(C)c1ccc(-c2ccc(-c3ccc(-c4nc5ccccc5[nH]4)cc3)cc2)cc1`, the GI50 with HOP-62 was determined as 100 µM; in the assay with A549 [1] it was 30.1 µM; with ZR-75-1, 100 µM; in the assay on KB, 39.3 µM; in assay [2], 100 µM; in the assay on COLO 205, 100 µM. For the same molecule, the GI50 in the assay on SiHa amounted to 100 µM; in the assay on A2780, 100 µM; in assay [5], 100 µM; in the assay with MCF7, 41.2 µM; in the assay on PC-3, 100 µM.

For `FC(F)(F)c1ccc(-c2ccc(-c3ccc(-c4nc5ccccc5[nH]4)cc3)cc2)cc1`, the GI50 was determined as 100 µM in the assay with HOP-62; 36.6 µM with A549 [1]; 48.3 µM in the assay with ZR-75-1; 47.2 µM in the assay on KB; 39.1 µM in [2]; 33.9 µM with COLO 205. The GI50 was 100 µM in the assay on SiHa; 100 µM in the assay on A2780; 100 µM in assay [5]; 41.4 µM in the assay with MCF7; 45.2 µM in the assay with PC-3.
